Results as given in ChEMBL document CHEMBL4699419, “Antileishmanial assessment of isoxazole derivatives against L. donovani” (RSC Med Chem, 2020).

What was measured:
[1] = Selectivity index, ratio of CC50 for mouse J774.A1 cells to IC50 for amastigote form of Leishmania donovani MHOM/IN/80/Dd8; type: toxicity; details: read-out: Ratio CC50/IC50
Summary of the method: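 Macrophages infected at a 1:10 ratio with stationary promastigotes, then treated 72 h at 37 °C; luminescence read with Steady-Glo. IC50 values from probit analysis.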

[2] = Cytotoxicity against mouse J774A1 cells assessed as reduction in cell viability incubated for 48 hrs by MTT assay; type: cell-based, J774.A1
Summary of the method: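 J774A.1 macrophages, 0.2 × 10^6 per well, incubated overnight at 37 °C in 5% CO2, then exposed to compounds in DMSO for 48 h, with DMSO dilutions as controls. Viability read by MTT formazan at 600 nm. CC50 = 50% viability reduction versus medium-only cells, from probit regression; three independent experiments.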

[3] = tested on: Leishmania donovani; assay: Antileishmanial activity against Leishmania donovani MHOM/IN/80/Dd8 promastigotes harboring luciferase reporter gene infected in mouse J774 cells assessed as inhibition of amastigote growth incubated for 72 hrs by Steady-Glo luminescence assay; type: functional, organism-based; details: Leishmania donovani, MHOM/IN/80/Dd8, J774, 72 h; read-out: IC50
Summary of the method: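 J774A.1 mouse macrophages (2 × 10^5 per well, RPMI-1640 + 10% FCS, 37 °C CO2) infected after 24 h with stationary-phase luciferase-transgenic promastigotes at 1:10 macrophage:parasite; compounds in complete medium for 72 h at 37 °C. Medium swapped for PBS, Steady-Glo added, luminescence read; % inhibition vs untreated control RLU. IC50 by Probit log dose/response regression, three independent experiments.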

[4] = tested on: Leishmania donovani; assay: Antileishmanial activity against late log phase promastigote stage of Leishmania donovani MHOM/IN/80/Dd8 harboring luciferase reporter gene incubated for 72 hrs by Steady-Glo luminescence assay; type: functional, organism-based; details: Leishmania donovani, MHOM/IN/80/Dd8, 72 h; read-out: IC50
Summary of the method: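 Luciferase-transfected promastigotes kept at 25 ± 1 °C in medium 199 + 10% heat-inactivated FCS + G418 (20 μg ml–1). Late-log cells (5 × 10^5 per well) grown 72 h with graded compound concentrations from DMSO, DMSO dilution controls. Aliquot mixed 1:1 with Steady-Glo, luminescence (RLU) read; % inhibition vs control. IC50 by Probit regression, three independent experiments.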

| SMILES | selectivity ratio [1] | CC50 at 48 h [2] | IC50 [3] | IC50 [4] |
| --- | --- | --- | --- | --- |
| COC(=O)c1c(NCc2ccc(Cl)cc2)noc1-c1ccc([N+](=O)[O-])cc1 | 9.93 | 78.3 µM | 7.88 µM | 3.79 µM |
| COC(=O)c1c([N+](=O)[O-])noc1-c1ccccc1Cl | 4.82 | 80 µM | 16.6 µM | 2.72 µM |
| CCN(CC)CCNc1noc(-c2ccc([N+](=O)[O-])cc2)c1C(=O)OC | 8.49 | 69.2 µM | 8.15 µM | 26 µM |
| COC(=O)c1c(NCCCN2CCOCC2)noc1-c1ccc([N+](=O)[O-])cc1 | 15.8 | 71.8 µM | 4.53 µM | 33.8 µM |
| COC(=O)c1c([N+](=O)[O-])noc1-c1cc(-c2ccccc2Cl)n(-c2ccccc2)n1 | 3.76 | 79.9 µM | 21.2 µM | 0.76 µM |
| O=C(c1c([N+](=O)[O-])noc1-c1ccc([N+](=O)[O-])cc1)N1CCOCC1 | 4.22 | 66 µM | 15.6 µM | 2.71 µM |
| COC(=O)c1c(NCCCN2CCOCC2)noc1-c1ccc(Cl)cc1Cl | 3.44 | 73 µM | 21.2 µM | 2.58 µM |
| O=C(NCc1cccc(Cl)c1Cl)c1c([N+](=O)[O-])noc1-c1ccc(Cl)cc1 | 3.76 | 73.7 µM | 19.6 µM | 2.9 µM |
| COC(=O)c1c(NCc2ccc(C(C)(C)C)cc2)noc1-c1ccc([N+](=O)[O-])cc1 | 9.69 | 81.4 µM | 8.16 µM | 49.7 µM |
| O=C(Nc1ccccc1)c1c([N+](=O)[O-])noc1-c1ccc(Cl)cc1 | 25.1 | 89.3 µM | 3.56 µM | 2.81 µM |
| COC(=O)c1c(NCCCCNc2ccnc3cc(Cl)ccc23)noc1-c1ccc(Cl)cc1Cl | 3.39 | 93.5 µM | 27.6 µM | 5.93 µM |
| O=C(NCc1cccc(Br)c1)c1c([N+](=O)[O-])noc1-c1ccc(Cl)cc1Cl | 9.19 | 71.2 µM | 7.74 µM | 3.05 µM |
| COc1ccc(CNC(=O)c2c([N+](=O)[O-])noc2-c2ccc(Cl)cc2Cl)cc1 | 39.6 | 80.5 µM | 2.03 µM | 3.42 µM |
| CC(C)CCNC(=O)c1c([N+](=O)[O-])noc1-c1ccc([N+](=O)[O-])cc1 | 3.85 | 67 µM | 17.4 µM | 3.01 µM |
| COC(=O)c1c(NCCNc2cc(C(F)(F)F)nc3c(C(F)(F)F)cccc23)noc1-c1ccc(Cl)cc1Cl | 4.86 | 99 µM | 20.3 µM | 48.2 µM |
| COC(=O)c1c(NCCCNc2ccnc3cc(Cl)ccc23)noc1-c1cc2c(cc1[N+](=O)[O-])OCO2 | 4.55 | 73.6 µM | 16.1 µM | 7.75 µM |
| COc1ccc(CNC(=O)c2c([N+](=O)[O-])noc2-c2ccc(Cl)cc2Cl)cc1OC | 41.9 | 81.8 µM | 1.95 µM | 5.24 µM |
| COC(=O)c1c([N+](=O)[O-])noc1-c1cccc(-c2ncoc2C)c1 | 2.5 | 18.4 µM | 7.1 µM | 0.86 µM |

| SMILES | selectivity ratio [1] | CC50 at 48 h [2] | IC50 [3] | IC50 [4] |
| --- | --- | --- | --- | --- |
| O=C(NCCN1CCOCC1)c1c([N+](=O)[O-])noc1-c1ccc([N+](=O)[O-])cc1 | 3.49 | 76.5 µM | 21.9 µM | 2.83 µM |
| COc1ccc(CNC(=O)c2c([N+](=O)[O-])noc2-c2ccc(Cl)cc2)cc1 | 9.5 | 89.5 µM | 9.41 µM | 2.67 µM |
| COc1ccc(CNC(=O)c2c([N+](=O)[O-])noc2-c2ccc([N+](=O)[O-])cc2)cc1 | 33.8 | 69.6 µM | 2.06 µM | 3.52 µM |
| COC(=O)c1c(NCCNc2ccnc3cc(Cl)ccc23)noc1-c1cc2c(cc1[N+](=O)[O-])OCO2 | 2.48 | 3.7 µM | 1.49 µM | 2.04 µM |
| O=C(Nc1ccccc1)c1c([N+](=O)[O-])noc1-c1ccc(Cl)cc1Cl | 11.3 | 67.3 µM | 5.97 µM | 2.68 µM |
| O=C(NCc1ccc(F)cc1)c1c([N+](=O)[O-])noc1-c1ccc(Cl)cc1 | 4.72 | 91.9 µM | 19.4 µM | 1.16 µM |
| COc1ccc(CNC(=O)c2c([N+](=O)[O-])noc2-c2ccc(Cl)cc2)cc1OC | 33 | 106 µM | 3.22 µM | 3.05 µM |
| COC(=O)c1c(NCCNc2ccnc3cc(Cl)ccc23)noc1-c1ccccc1F | 2.32 | 3.42 µM | 1.47 µM | 1.73 µM |
| COC(=O)c1c(NCc2ccc(OC)cc2)noc1-c1ccc(Cl)cc1Cl | 1.5 | 34.6 µM | 23.9 µM | 3.09 µM |
| COC(=O)c1c(NCCNc2cc(C(F)(F)F)nc3c(C(F)(F)F)cccc23)noc1-c1ccccc1F | 4.52 | 80.4 µM | 17.8 µM | 43.2 µM |
| COC(=O)c1c([N+](=O)[O-])noc1-c1ccccc1Br | 1.08 | 34.8 µM | 32.2 µM | 0.34 µM |
| O=C(NCc1cccc(Cl)c1Cl)c1c([N+](=O)[O-])noc1-c1ccc(Cl)cc1Cl | 58 | 81.8 µM | 1.41 µM | 3.49 µM |
| O=C(NCc1ccc(F)cc1)c1c([N+](=O)[O-])noc1-c1ccc(Cl)cc1Cl | 1.7 | 86.4 µM | 50.6 µM | 2.46 µM |
| COC(=O)c1c(NCc2ccccc2)noc1-c1ccc(Cl)cc1Cl | 32.8 | 54.1 µM | 1.65 µM | 35.4 µM |
| COC(=O)c1c([N+](=O)[O-])noc1-c1cccc(-c2cnco2)c1 | 3.6 | 19.7 µM | 4.8 µM | 0.77 µM |
| COC(=O)c1c(NCCNc2ccnc3cc(Cl)ccc23)noc1-c1ccccc1[N+](=O)[O-] | 3.94 | 73.6 µM | 18.7 µM | 3.45 µM |
| CCCNC(=O)c1c([N+](=O)[O-])noc1-c1ccc([N+](=O)[O-])cc1 | 3.57 | 76.2 µM | 21.3 µM | 3.07 µM |
